The values below come from ChEMBL document CHEMBL5357041, “Discovery of novel β-elemene hybrids with hydrogen sulfide-releasing moiety possessing cardiovascular protective activity for the treatment of atherosclerosis” (RSC Med Chem, 2024).

Each structure is given as a SMILES string. Values after ≈ are worked out from the molar mass of the structure shown. Active and inactive are the calls of the source. No cut-off for these calls is given here.

The subject of data set [1] is Thoracic aorta. In words: Vasodilation activity against KCl-induced Sprague-Dawley rat thoracic aorta vessels contraction at 10 uM. The data set is classed as functional. In outline: (§1)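 Aortic rings of about 2 mm from anesthetized SD rats mounted in Krebs solution at 37 °C under oxygen, preload 9.8 mN, equilibrated about 1 h. Rings contracted with 25 mM K⁺, then compound added cumulatively. Relaxation (%) = (maximum KCl tension − tension after compound)/(maximum KCl tension − preload). ADT-OH served as control; mean ± SD, n = 4.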

The subject of data set [2] is HUVEC. The data set can be described thus: Inhibition of H2O2-induced oxidative damage in HUVECs preincubated for 24 hrs followed by H2O2 addition and measured after 2 hrs by MTT method. The data set is classed as functional, cell-based. To be noted: Homo sapiens, time 26.0 hrs. In outline: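 HUVECs were seeded and grown 24 h at 37 °C, 5% CO₂, then given compound (0.5, 5 or 20 μM) for 24 h. Control and model wells received serum-free medium instead. Model and treated wells were then exposed to 1 mM H₂O₂ for 2 h, followed by MTT for 4 h, DMSO, and absorbance at 570 nm. Trolox was the positive control; mean ± SD, n = 5.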
In general terms: Tetrazolium assays rely on reduction of a dye to a coloured formazan, in cell work by metabolically active cells.

Data set [3] is described as follows: Induction of H2S release in phosphate buffer at 100 uM measured upto 150 mins under L-cysteine stimulated condition by microplate reader analysis. The conditions noted are these: 2.5 h. In outline:
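Compound (100 μM) incubated with 1 mM L-cysteine in phosphate buffer at 37 °C, sampled at 0–150 min. Each sample quenched with zinc acetate and trichloroacetic acid, then N,N-dimethyl-p-phenylenediamine and FeCl₃ in HCl added. Absorbance read at 670 nm after 10 min; H₂S quantified against a NaHS standard curve (5–150 μM).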

Data set [4] concerns Thoracic aorta. The data set can be described thus: Vasodilation activity against KCl-induced Sprague-Dawley rat thoracic aorta vessels contraction at 40 uM. The data set is classed as functional. The gist of the method:
as §1

The subject of data set [5] is Thoracic aorta. The data set can be described thus: Vasodilation activity against KCl-induced Sprague-Dawley rat thoracic aorta vessels contraction at 5 uM. The data set is classed as functional. The gist of the method:
as §1

Data set [6] relates to Thoracic aorta. The data set can be described thus: Vasodilation activity against KCl-induced Sprague-Dawley rat thoracic aorta vessels contraction at 1 uM. The data set is classed as functional. In outline:
as §1

Data set [7] has as its system Thoracic aorta. The data set can be described thus: Vasodilation activity against KCl-induced Sprague-Dawley rat thoracic aorta vessels contraction at 20 uM. The data set is classed as functional. In outline:
as §1

Data set [8] concerns HUVEC. The data set can be described thus: Cytotoxicity against HUVECs at 0.5 to 200 uM incubated for 24 hrs by MTT assay. The data set is classed as toxicity, cell-based. The conditions noted are these: human, dose 0.5-200 µM. In outline:
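HUVECs bought from ATCC; compounds given for 24 h, then MTT (5 mg/mL, 20 μL/well) added for 4 h. Formazan dissolved in DMSO and absorbance read at 570 nm. Medium-only and untreated-cell wells served as controls.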

Data set [9] in a line: Cytotoxicity against mouse BMDM cells assessed as cell viability at 100 uM incubated for 24 hrs by MTT assay. The data set is classed as toxicity, cell-based. To be noted: BMDM cells (bone marrow-derived macrophages), read-out: Activity. In outline:
(§2)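 Primary bone marrow macrophages taken from 6-week-old male C57 mice and cultured 6–7 days before use. Compounds dosed for 24 h, then MTT added for 4 h and formazan dissolved in DMSO; absorbance read at 570 nm. Triplicate wells; medium-only and untreated-cell controls; mean ± SD, n = 4.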

The subject of data set [10] is RAW264.7. The data set can be described thus: Lipid lowering activity in ox-LDL stimulated mouse RAW264.7 cells at 50 uM by oil red O staining based microscopic analysis. The data set is classed as functional, cell-based. The gist of the method:
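RAW 264.7 cells allowed to adhere 2 h, then exposed to ox-LDL (50 μg/mL) plus compound (50 μM) for 24 h. Cells fixed in 4% paraformaldehyde, stained with oil red O, rinsed in 60% isopropanol and counterstained with hematoxylin. Oil red O-positive area percentage quantified microscopically; ANOVA used.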

A short description of data set [11]: Cytotoxicity against mouse BMDM cells assessed as cell viability at 50 uM incubated for 24 hrs by MTT assay. To be noted: BMDM cells (bone marrow-derived macrophages), read-out: Activity. The data set is classed as toxicity, cell-based. In outline: as §2
In data set [12] the test system is Thoracic aorta. The data set can be described thus: Vasodilation activity against KCl-induced Sprague-Dawley rat thoracic aorta vessels contraction in presence of glyburide. The data set is classed as functional, tissue-based.
Data set [13] is described as follows: Water solubility of the compound after 20 mins by HPLC analysis. The data set is classed as physicochemical. The gist of the method: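 Compound suspended in 1 mL water at room temperature, sonicated 20 min and passed through a 0.22 μm filter. Filtrate analyzed by HPLC (MeCN/water 95:5, 1.0 mL/min, UV 254 nm) and quantified against a standard curve of 0.5–500 μg/mL in MeOH.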

Turning to `C=C[C@]1(C)CC[C@@H](C(=C)COC(=O)c2ccccc2C(=O)OCCOc2ccc(-c3cc(=S)ss3)cc2)C[C@H]1C(=C)C`, the Activity in data set [1] is 17%; in data set [3], 100 µM; in [4], 28.25%; in data set [5], 10.01%; in data set [6], -2.99%; in data set [7], 17.46%. In [8], the Activity entry is recorded as “Non-Toxic”. Further, the inhibition entry in data set [2] is “Active”. In addition, the viability at 24 h, 100 µM in data set [9] came to 454%. Moreover, in data set [10], the outcome was Active. In addition, the viability at 24 h, 50 µM in data set [11] turned out to be 349%.
As to `Oc1ccc(-c2cc(=S)ss2)cc1`, the Activity in [1] is 42.24%; in [4] it was 75.01%; in [5] it was 5.39%; in [6], 3.08%; in data set [7] it was 61.69%; in data set [8] it was “Non-Toxic”. Further, the inhibition result in data set [2] was “Active”. Further, the outcome in data set [12] was inactive.
For the molecule `C=C[C@]1(C)CC[C@@H](C(=C)COC(=O)c2c(F)cccc2C(=O)OCCOc2ccc(-c3cc(=S)ss3)cc2)C[C@H]1C(=C)C`, the Activity is 38.87% in data set [1]; 100 µM in data set [3]; 61.41% in data set [4]; 25.08% in data set [5]; 18.12% in [6]; 51.85% in data set [7]. Further, the Activity result in data set [8] is listed as “Non-Toxic”. Besides, the inhibition result in [2] was “Active”. For the same molecule, the result in data set [12] and in [10] was Active. Further, the solubility (as a rule, the concentration that dissolves in the medium under given conditions) at 20 min in data set [13] turned out to be 40 µg/mL (≈ 62.6 µM). In addition, the viability at 24 h, 100 µM in data set [9] amounted to 347%. Also, in data set [11], the viability at 24 h, 50 µM is 193%.
